From ChEMBL document CHEMBL4020714, “Design, synthesis, and evaluation of curcumin derivatives as Nrf2 activators and cytoprotectors against oxidative death” (Eur J Med Chem, 2017) come the findings set out here.

For series [1], the system named is HepG2. Nature of the series: Cytotoxicity against human HepG2 cells assessed as reduction in cell viability at 5 uM after 24 hrs by MTT assay. It is filed as cell-based. As to conditions: hepg2, 24 h. In short, it runs like this:
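MTT viability in HepG2 cells (5×10^3/well) after 24 h exposure to compound at 5 μM. Formazan dissolved in DMSO and absorbance read at 570 nm. Mean ± SD of three independent experiments.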

The target of series [2] is T1, Nuclear factor erythroid 2-related factor 2 (Homo sapiens) (UniProt Q16236).
T1 sequence (whole entry): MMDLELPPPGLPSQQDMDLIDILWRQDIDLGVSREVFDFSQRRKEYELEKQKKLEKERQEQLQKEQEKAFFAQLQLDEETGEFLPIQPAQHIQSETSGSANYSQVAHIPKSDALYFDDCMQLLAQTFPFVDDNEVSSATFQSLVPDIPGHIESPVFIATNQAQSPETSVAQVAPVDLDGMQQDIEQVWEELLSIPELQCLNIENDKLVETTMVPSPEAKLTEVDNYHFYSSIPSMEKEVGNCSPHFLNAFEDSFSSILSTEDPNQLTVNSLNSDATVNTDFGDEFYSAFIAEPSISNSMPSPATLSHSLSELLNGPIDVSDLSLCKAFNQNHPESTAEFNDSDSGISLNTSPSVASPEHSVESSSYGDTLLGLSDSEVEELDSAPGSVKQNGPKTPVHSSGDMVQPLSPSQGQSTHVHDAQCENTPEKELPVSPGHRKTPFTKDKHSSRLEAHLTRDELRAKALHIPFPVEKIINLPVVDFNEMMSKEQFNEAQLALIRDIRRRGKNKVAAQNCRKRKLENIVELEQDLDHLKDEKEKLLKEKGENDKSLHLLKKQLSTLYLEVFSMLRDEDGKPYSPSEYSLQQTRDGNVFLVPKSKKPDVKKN
Kind of series: Activation of Nrf2 in human HepG2 cells assessed as cytoprotection against t-BHP-induced oxidative cell death at 5 uM incubated for 24 hrs followed by compound removal with subsequent incubation with 900 uM of t-BHP for 6 hrs by MTT assay. The format is cell-based. In short, it runs like this:
(§1)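 HepG2 cells (5×10^3/well) seeded and grown 24 h in 1640 medium with 10% FBS at 37 °C and 5% CO2. Compound is added for 24 h, then removed, and cells are challenged with 900 μM t-BHP for 6 h at 37 °C. MTT (0.5 mg/mL) is added for 4 h, formazan dissolved in DMSO, and absorbance read at 570 nm. Where used, inhibitors are added 1 h before compound. Mean ± SD of three independent experiments.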

Series [3] is described as follows: Stability of the compound in PBS at 40 uM at pH 7.4 at 25 degC measured for 30 mins by UV-Vis spectrophotometric analysis. The format is physicochemical. As to conditions: buffer, pH 7.4, 0.5 h. In short, it runs like this: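 Compound at 40 μM in PBS (pH 7.4) at 25 °C. UV-visible absorption spectra recorded every 2 min for 30 min against blanks of solution plus DMSO.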

Series [4] deals with T1, Nuclear factor erythroid 2-related factor 2 (Homo sapiens). Kind of series: Activation of Nrf2 in human HepG2 cells assessed as increase in GCLM expression level at 20 uM by Western blot analysis. The format is cell-based. A digest of the protocol: (§2)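 HepG2 cells (2×10^6/well) treated at the indicated concentrations and times. Whole-cell lysates, or nuclear and cytoplasmic fractions, are prepared and quantified by BCA. Samples are run at 40 μg/lane on 12% SDS-PAGE, transferred to nitrocellulose, probed with specific antibodies and HRP secondary (1/5000), and detected by ECL. Where used, LY294002 (15 μM), SP600125 (25 μM) or DTT (400 μM) is added 1 h before compound.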

Series [5] shares this target. Nature of the series: Activation of Nrf2 in human HepG2 cells assessed as increase in HO-1 expression level at 20 uM by Western blot analysis. The format is cell-based. A digest of the protocol: as §2
For series [6] the target is unchanged. Nature of the series: Activation of Nrf2 in human HepG2 cells assessed as cytoprotective activity against t-BHP-induced oxidative cell death at 20 uM incubated for 24 hrs followed by compound removal with subsequent incubation with 900 uM of t-BHP for 6 hrs by MTT assay. It is filed as cell-based. In short, it runs like this: as §1
The target is the same in series [7]. Nature of the series: Activation of Nrf2 in human HepG2 cells assessed as increase in Nrf2 expression level at 20 uM by Western blot analysis. It is filed as cell-based. In short, it runs like this:
as §2

The target is the same in series [8]. Kind of series: Activation of Nrf2 in human HepG2 cells assessed as increase in GCLC expression level at 20 uM by Western blot analysis. It is filed as cell-based. In short, it runs like this: as §2
For series [9] the target is unchanged. Nature of the series: Activation of Nrf2 in human HepG2 cells assessed as increase in GCLC expression level after 3 hrs by Western blot analysis. It is filed as cell-based. In short, it runs like this:
as §2

For series [10] the target is unchanged. Nature of the series: Activation of Nrf2 in human HepG2 cells assessed as increase in Nrf2 expression level after 3 hrs by Western blot analysis. The format is cell-based. In short, it runs like this: as §2
The target is the same in series [11]. Nature of the series: Activation of Nrf2 in human HepG2 cells assessed as increase in HO-1 expression level after 3 hrs by Western blot analysis. It is filed as cell-based. A digest of the protocol:
as §2

Series [12] shares this target. Kind of series: Activation of Nrf2 in human HepG2 cells assessed as increase in GCLM expression level after 3 hrs by Western blot analysis. It is filed as cell-based. In short, it runs like this:
as §2

Calls of active or inactive are those of the source. The calls are words filed in the database; no cut-off is given here.

Regarding `COc1cccc(/C=C/C(=O)C(C)(C)C(=O)/C=C/c2cccc(OC)c2)c1`, the Activity entry in series [1] was “Non-Toxic”. Besides, the outcome in series [2] was Active.
Consider `COc1cc(/C=C/C(=O)C(C)(C)C(=O)/C=C/c2ccc(O)c(OC)c2)ccc1O`, for which the Activity result in series [1] is on record as “Non-Toxic”. For the same compound, the Stability entry in series [3] is “Stable”. Besides, the result in [2] was Active.
Consider `CC(C)(C)c1cc(O)ccc1O`, for which the result in [4], in series [5], in series [6], in series [7] and in series [8] was Active.
Consider `COc1ccc(/C=C/C(=O)C(C)(C)C(=O)/C=C/c2ccc(OC)c(OC)c2)cc1OC`, for which the Activity result in series [1] is given as “Non-Toxic”. The Stability result in series [3] is reported as “Unstable”. Besides, the outcome in series [2] was Active.
Take `CC(C)(C(=O)CCc1ccc(O)c(O)c1)C(=O)CCc1ccc(O)c(O)c1`: the Activity result in series [1] is reported as “Non-Toxic”. Further, the result in [9], in [10], in [11] and in series [12] was inactive. The outcome in series [2] was Active.
With `COc1cc(/C=C/C(=O)C(C)(C)C(=O)/C=C/c2cc(OC)c(OC)c(OC)c2)cc(OC)c1OC`, in series [1], the Activity entry is “Non-Toxic”. Moreover, the result in series [2] was Active.
Take `CC(C)(C(=O)/C=C/c1ccccc1)C(=O)/C=C/c1ccccc1`: the Activity entry in series [1] is “Non-Toxic”. Further, in series [3], the Stability entry was “Unstable”. Besides, the outcome in [9], in [10], in series [11] and in series [12] was inactive. Also, the outcome in series [2] was Active.
In the case of `COc1cc(/C=C/C(=O)CC(=O)/C=C/c2ccc(O)c(OC)c2)ccc1O` [CURCUMIN], in series [1], the Activity entry was “Non-Toxic”. Further, the Stability result in series [3] is “Unstable”. Moreover, the outcome in series [2] was Active.
Consider `CC(C)(C(=O)/C=C/c1ccccc1C(F)(F)F)C(=O)/C=C/c1ccccc1C(F)(F)F`, for which the Activity entry in series [1] was “Non-Toxic”. Further, the result in series [2] was Active.
For the compound `CC(C)(C(=O)/C=C/c1ccccc1O)C(=O)/C=C/c1ccccc1O`, in series [1], the Activity entry was “Non-Toxic”. Further, in series [2], the result was Active.
As for `COc1cccc(OC)c1/C=C/C(=O)C(C)(C)C(=O)/C=C/c1c(OC)cccc1OC`, the Activity entry in series [1] is given as “Non-Toxic”. Further, the outcome in series [2] was Active.
Consider `COc1ccccc1/C=C/C(=O)C(C)(C)C(=O)/C=C/c1ccccc1OC`, for which the Activity result in [1] is recorded as “Non-Toxic”. The outcome in series [2] was Active.
